Screens as filed in PubChem.
Sampled rows, rich in hits. Any-hit rate of the full collection: about 2.2%.
FGF22 binding – shifts melting point of recombinant human FGF22; activity (Tm shift, normalised), % at 9.99 µM; recombinant FGF22 thermal shift, SYPRO orange fluorescence; percent of sucrose octasulfate shift, DMSO zero; 340,000 tested, 1.5% active; AID 651658; Q9HCT0;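 active means mean Tm shift, scaled 0 neutral to 100 positive control, at about 1.3% or above, every replicate too, limit read from the data; inconclusive means no clear call, values can overlap the other calls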
Target sequence (Q9HCT0 whole entry, looked up): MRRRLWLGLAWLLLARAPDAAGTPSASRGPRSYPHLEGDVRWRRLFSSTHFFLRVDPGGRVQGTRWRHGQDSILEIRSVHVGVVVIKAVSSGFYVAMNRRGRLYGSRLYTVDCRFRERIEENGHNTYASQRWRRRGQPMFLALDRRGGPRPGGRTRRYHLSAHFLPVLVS
S100A4 MyoIIA – blocks human S100A4 binding to myosin IIA peptide. 360,000 tested, 0.14% active. S100A4/TAMRA-MyoIIA peptide fluorescence polarization. inhibition, % at 10.7 µM. AID 652163;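 active means mean inhibition of at least 70% across replicates, with every replicate also reaching that level; inconclusive means mean inhibition reaches 70% but some replicates fall short; inactive means mean inhibition below 70%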
Target sequence (P26447 whole entry, looked up): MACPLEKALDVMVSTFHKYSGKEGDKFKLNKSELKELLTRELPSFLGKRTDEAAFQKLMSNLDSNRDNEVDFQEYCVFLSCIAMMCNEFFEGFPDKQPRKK
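assay system = human S100A4 monomer with TAMRA-labelled myosin IIA peptide | also added = labelled myosin peptide probe, 5 nM | incubation = 5 min between mix addition and reading | control set = DMSO and TFP controls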
dFosB activator – mouse delta FosB homodimer activation | P13346 | purified delta FosB, TAMRA-CDK5 oligo fluorescence polarization; percent of positive-control signal above neutral wells | activation, % at 25 µM | 340,000 tested, 0.99% active;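 active means mean activation above about 17%, with every replicate also reaching it, limit read from the data, passing the limit was not always enough; inconclusive means only one of the two conditions met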
Target sequence (P13346 whole entry, looked up): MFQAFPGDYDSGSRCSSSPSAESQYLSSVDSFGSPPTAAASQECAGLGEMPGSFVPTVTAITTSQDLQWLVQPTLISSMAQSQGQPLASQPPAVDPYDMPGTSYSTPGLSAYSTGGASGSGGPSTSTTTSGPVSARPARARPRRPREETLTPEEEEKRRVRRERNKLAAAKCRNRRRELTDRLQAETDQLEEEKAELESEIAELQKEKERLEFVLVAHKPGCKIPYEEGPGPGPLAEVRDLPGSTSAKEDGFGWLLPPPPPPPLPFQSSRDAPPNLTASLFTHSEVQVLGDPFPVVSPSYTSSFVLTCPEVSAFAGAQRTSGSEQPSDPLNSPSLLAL
CFTR F508del cor – CFTR F508del correction in bronchial cells | CFBE cells, YFP halide quenching; stimulated with forskolin plus potentiator P3; % fluorescence drop versus neutral controls | activity (quench increase), % at 7.58 µM | 350,000 tested, 0.36% active | AID 720511;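 active means mean added fluorescence quench of at least 8% versus neutral control, with both replicates also reaching 8%; inconclusive means only one of the mean or replicate conditions met; inactive means mean below 8% and not both replicates reaching 8%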;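 further: cells transiently co-express mutant CFTR-F508del with the halide-sensitive YFP; corrector assay measuring rescue of mutant channel to the surface after 24 h compound exposure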
An asterisk follows results filed as active.

What do the screens show for `COCCNS(=O)(=O)c1ccc2c3c(cccc13)C(=O)N2C`?
FGF22 binding: 43*; S100A4 MyoIIA: 0; dFosB activator: -5; CFTR F508del cor: 1

Results for CN1CCN(C(=S)NC(=O)/C=C/c2ccccc2)CC1 ?
dFosB activator: -6

Results for Cc1nonc1C(=O)N/N=C/c1ccc(O)c(O)c1 ?
dFosB activator: -1

What do the screens show for `COc1cc(C(=O)N2CCC(C(N)=O)CC2)ccc1OCc1c(C)noc1C`?
FGF22 binding: 0; S100A4 MyoIIA: -9; dFosB activator: -3; CFTR F508del cor: 9.4*

Results for CC(=O)Nc1cc2c(cc1Cl)Cc1cc(Cl)ccc1-2 ?
FGF22 binding: 43*; S100A4 MyoIIA: -3; dFosB activator: -4; CFTR F508del cor: -2

Results for [N-]=[N+]=NCCNC(=O)Nc1ccccc1 ?
FGF22 binding: 1; S100A4 MyoIIA: -6; CFTR F508del cor: 1

Results for CN1CCN(C(=O)/C(=C/c2ccc(F)cc2)c2ccsc2)CC1 ?
FGF22 binding: 43*; S100A4 MyoIIA: 2; dFosB activator: 0; CFTR F508del cor: 3

Results for COCC(=O)N1[C@H](C(=O)NCc2ccccc2Cl)[C@@H](CO)[C@@H]2Cn3c(cccc3=O)[C@@H]21 ?
S100A4 MyoIIA: -4; CFTR F508del cor: -2

Results for Cc1cccc(N2CCN(S(=O)(=O)c3cc(-c4cc(C)no4)ccc3C)CC2C)c1 (configuration not stated) ?
FGF22 binding: 0; S100A4 MyoIIA: 0; dFosB activator: -5; CFTR F508del cor: 11*

How did O=C(CN1CCC(C(=O)c2cccc(F)c2)CC1)NCc1cccs1 do in these assays?
FGF22 binding: 43*; S100A4 MyoIIA: -1; dFosB activator: -6; CFTR F508del cor: -3

What do the screens show for `Cc1cc(C)cc(NC(=O)CSc2nnc(Cn3c(=O)sc4ccccc43)n2C)c1`?
FGF22 binding: 43*; S100A4 MyoIIA: 5; dFosB activator: -3; CFTR F508del cor: 1

How did C[C@H]1CN([C@@H](C)CO)C(=O)c2cc(C3=CCCCC3)cnc2O[C@H]1CN(C)C(=O)c1ccncc1 do in these assays?
FGF22 binding: 0; S100A4 MyoIIA: 4; CFTR F508del cor: 3

How did C/C(CCc1ccccc1)=N\NC(=O)COc1ccccc1C do in these assays?
FGF22 binding: 43*; S100A4 MyoIIA: 6; dFosB activator: 4; CFTR F508del cor: 0

Results for CCN(CC)CCOC(=O)c1ccc(N/C=C(/C#N)c2nc(-c3ccc4c(c3)OCO4)cs2)cc1 ?
FGF22 binding: 0; S100A4 MyoIIA: -10; dFosB activator: 93*; CFTR F508del cor: 0

How did Cc1noc(C)c1NC(=O)N[C@@H]1CC[C@@H](CCNC(=O)C2CCC2)O[C@@H]1CO do in these assays?
FGF22 binding: 0; S100A4 MyoIIA: 0; CFTR F508del cor: 2

What do the screens show for `Cc1ccc(S(=O)(=O)Nc2ccc(S(=O)(=O)Nc3cc(C)nc(C)n3)cc2)cc1`?
FGF22 binding: 43*; S100A4 MyoIIA: -5; dFosB activator: -2; CFTR F508del cor: 0

Results for CO[C@@H]1CN(C)C(=O)c2ccc(NC(=O)c3cc(C)on3)cc2OC[C@@H](C)N(C(=O)C2CC2)C[C@H]1C ?
FGF22 binding: 0; S100A4 MyoIIA: 18; CFTR F508del cor: -1

What do the screens show for `Cc1cc(CSc2nc(C)cc(=O)[nH]2)c2ncccc2c1`?
FGF22 binding: 43*; S100A4 MyoIIA: -5; dFosB activator: -5; CFTR F508del cor: -1

What do the screens show for `CCN(CC1CCCO1)C(=O)CCc1nnc(CCc2ccc(OC)cc2)o1` (configuration not stated)?
FGF22 binding: 0; S100A4 MyoIIA: 6; dFosB activator: -5; CFTR F508del cor: -1

What do the screens show for `COc1ccccc1C1c2[nH]c3ccccc3c2C[C@H]2C(=O)N(C3CCN(Cc4ccccc4)CC3)CC(=O)N12` (some centres not stated)?
FGF22 binding: 0; S100A4 MyoIIA: -3; dFosB activator: 38*; CFTR F508del cor: 6

How did CCC(=O)N1C[C@@H](C)[C@H](OC)CN(C)C(=O)c2ccc(NC(=O)c3cnccn3)cc2OC[C@@H]1C do in these assays?
FGF22 binding: 0; S100A4 MyoIIA: -21; CFTR F508del cor: 1

How did C=CCN1C(=O)/C(=C\C=C2\N(C)c3ccccc3C2(C)C)SC1=S do in these assays?
FGF22 binding: 44*; S100A4 MyoIIA: 34; dFosB activator: -4; CFTR F508del cor: 5

Results for Cc1cccc(NC(=O)Cn2c(O)c(N=NC(N)=S)c3ccccc32)c1 ?
FGF22 binding: 0; S100A4 MyoIIA: -3; dFosB activator: 40*; CFTR F508del cor: -5

How did CCOC(=O)c1c(C)[nH]c(C(=O)N/N=C/c2ccc(OC)c(OC)c2)c1C do in these assays?
FGF22 binding: 0; S100A4 MyoIIA: -2; dFosB activator: 4; CFTR F508del cor: 9.8*

How did CN(C)CCCNC(=O)/C(=C\c1ccc(-c2cccc([N+](=O)[O-])c2)o1)NC(=O)c1ccccc1 do in these assays?
FGF22 binding: 0; S100A4 MyoIIA: 2; dFosB activator: 15; CFTR F508del cor: -3

How did CC(=O)c1c(O)ccc2c(-c3ccccc3)cc(=O)oc12 do in these assays?
dFosB activator: -1

How did Cc1cc(C(=O)NNC(=O)c2ccc(S(=O)(=O)N(C)C)cc2)c(C)o1 do in these assays?
FGF22 binding: 1; S100A4 MyoIIA: -3; dFosB activator: -1

Results for N#C/C(=C(/O)CSc1ncn[nH]1)c1nc2ccccc2[nH]1 ?
FGF22 binding: 44*; S100A4 MyoIIA: 7; dFosB activator: -10; CFTR F508del cor: 0

Results for CCN(CC)C(=O)c1nc[nH]c1C(=O)N1CCC(C)CC1 ?
FGF22 binding: 9.1*; S100A4 MyoIIA: -7; dFosB activator: -2; CFTR F508del cor: 0

What do the screens show for `CN(C)CCCNC(=O)c1cc2sc3ccccc3c2s1`?
FGF22 binding: 44*; S100A4 MyoIIA: -5; dFosB activator: -20; CFTR F508del cor: 2

How did CC(C)CNC(=O)C(=O)Nc1ccc2c(c1)N(S(=O)(=O)c1cccs1)CCC2 do in these assays?
FGF22 binding: 0; S100A4 MyoIIA: -1; dFosB activator: 7; CFTR F508del cor: 0

What do the screens show for `O=C(OCC(=O)c1ccc(Cl)cc1Cl)c1ccc2c(c1)C(=O)N(c1cccc3ncccc13)C2=O`?
dFosB activator: 7

Results for CN(C(=O)c1ccccc1OC1CCN(S(C)(=O)=O)CC1)C1CCOC1 (configuration not stated) ?
FGF22 binding: 0; S100A4 MyoIIA: -7; dFosB activator: 1; CFTR F508del cor: 8.5*

Results for C=CC(=O)Nc1ccc(N(C)c2ccnc(Nc3ccc(N4CCN(C)CC4)cc3)n2)cc1 ?
FGF22 binding: 0; S100A4 MyoIIA: 7; dFosB activator: 50*; CFTR F508del cor: 2
